Rows were chosen to be rich in hits. Some 1.9% of all compounds tested hit in one or more screens of this group.
M5 antag = antagonists of human muscarinic M5 receptor (CHRM5); CHO-hM5 cells, Fluo-8 calcium fluorescence, ACh EC80; inhibition, % at 3 µM; hit rate 0.59% among 360,000;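 active = inhibition above a per-plate cutoff, the mean of that plate's test compounds plus 3 SD, cut at about 27% in these data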
Target sequence (P08912 whole entry, looked up): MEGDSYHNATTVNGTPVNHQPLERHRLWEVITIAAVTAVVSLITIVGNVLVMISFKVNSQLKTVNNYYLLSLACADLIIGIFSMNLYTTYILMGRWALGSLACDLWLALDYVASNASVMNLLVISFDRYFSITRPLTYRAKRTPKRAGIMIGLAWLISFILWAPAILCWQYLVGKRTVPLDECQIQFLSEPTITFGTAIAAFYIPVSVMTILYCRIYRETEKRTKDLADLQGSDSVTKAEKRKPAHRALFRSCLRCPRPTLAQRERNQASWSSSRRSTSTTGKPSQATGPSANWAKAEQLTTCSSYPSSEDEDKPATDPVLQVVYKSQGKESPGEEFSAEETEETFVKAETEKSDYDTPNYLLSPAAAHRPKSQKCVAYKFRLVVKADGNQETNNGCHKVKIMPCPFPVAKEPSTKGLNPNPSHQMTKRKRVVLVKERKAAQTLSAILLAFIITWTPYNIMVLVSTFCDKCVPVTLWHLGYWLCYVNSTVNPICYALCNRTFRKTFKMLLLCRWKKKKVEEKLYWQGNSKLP
CHRM5 PAM = potentiates acetylcholine response at human M5 receptor; CHO-K1 hM5, Fluo-8 calcium, ACh EC20 PAM; 0% = ACh EC20, 100% = ACh EC100; activation, % at 3 µM; P08912; hit rate 0.3% among 360,000;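 active = activation above the run cutoff, the mean activation of all test compounds plus 3 SD, cut at about 18% in these data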
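Assay system: CHO-K1 hM5 cells / Incubation: Fluo-8 loading 80 min at 37 °C plus 30 min room temperature / Technique: Fluo-8 calcium dye fluorescence, kinetic read / Repeats: single replicate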
M4 ag = CHRM4 agonism in calcium assay | AID 624127 | CHO-K1 hM4/Gqi5, Fluo-8 calcium fluorescence; vehicle 0%, full acetylcholine response 100% | hit rate 0.14% among 360,000 | P08173 | activation, % at 3 µM;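 active = activation above the run mean over all test wells plus 3 SD, cut at about 32% in these data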;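 note: peak over basal fluorescence ratio per well then scaled between controls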
CHRM4 PAM = positive allosteric modulators of human muscarinic M4 receptor; hit rate 0.4% among 360,000; AID 624126; activation, % at 3 µM; P08173; CHO-K1 hM4/Gqi5, Fluo-8 calcium fluorescence, ACh EC20; 0% = ACh EC20, 100% = maximal ACh;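 active = activation above its plate's cutoff, the mean activation of sample wells plus 3 SD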
CHRM5 agonist = CHRM5 agonism in calcium assay. CHO-K1 hM5 cells, Fluo-8 calcium fluorescence; 0% DMSO wells, 100% maximal acetylcholine response. activation, % at 3 µM. hit rate 0.19% among 360,000;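 active = activation above the run's mean over test compounds plus 3 SD, cut at about 23% in these data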;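 note: signal is peak over basal fluorescence ratio across the kinetic read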
CHRM4 antagonist = CHRM4 antagonism in calcium assay | P08173 | CHO-hM4 cells, ACh EC80, Fluo-8 calcium fluorescence | inhibition, % at 3 µM | hit rate 0.73% among 360,000 | AID 624125;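 active = inhibition above its plate's cutoff, the mean inhibition of sample wells plus 3 SD, cut at about 27% in these data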
Hits are given with their value; . = inactive; ! = not confirmed by another sample.

SMILES	M5 antag	CHRM5 PAM	M4 ag	CHRM4 PAM	CHRM5 agonist	CHRM4 antagonist
Fc1ccccc1CNC(=S)Nc1cccc(C(F)(F)F)c1	27.2	.	.	.	.	.
CC(C)C[C@H]1CNC(=S)N1CC1CCN(CC2CCCC2)CC1	.	.	.	.	.	.
Cc1cccc(OC(=O)C2C(c3ccccc3)C(C(=O)O)C2c2ccccc2)c1 (stereo not given)	.	.	.	31.1	.	.
CCOC(=O)CSc1nc(N)nc(C)c1Cl	27	.	.	.	.	.
Cc1cccc(-c2nnc3n2N=C(c2ccccc2)CS3)c1	.	.	.	.	.	.
Cc1nc2sccn2c(=O)c1S(=O)(=O)NCC1CCN(Cc2ccccc2Cl)CC1	.	.	.	.	.	34
CCN(CC)c1ccc(/C=C(\C#N)C(N)=O)cc1	.	.	.	.	.	.
COc1ccc(NC(=O)C[C@H]2C(=O)N(C3CCCCC3)C[C@@H]2C)cc1	.	.	.	.	.	.
OC(c1ccc(F)c(F)c1)c1nc(-c2cc(F)cc(F)c2)cs1 (stereo not given)	.	.	.	.	.	.
CN(Cc1ccccc1)c1nc2c(c(=O)n(C)c(=O)n2C)n1CCCc1ccccc1	.	.	.	.	.	27
Cc1ccc(F)cc1C(=O)N1CCCC1(C)C(=O)NCC(C)C (stereo not given)	.	.	.	.	.	.
C=CC[C@@H](CC(=O)N[C@@H](CO)Cc1ccccc1)C(=O)N[C@H](C)COC(=O)[C@@H](CC=C)Cc1ccc(F)cc1	.	.	.	26	.	.
Cn1nc(C(C)(C)C)cc1C(=O)N1CCCC(c2cc(C(=O)NCc3ccccc3)no2)C1 (stereo not given)	.	.	.	.	.	.
CC(C)C[C@H]1CNC(=S)N1CC1CCN(CCC23CC4CC(CC(C4)C2)C3)CC1	49	.	.	.	.	67
O=Cc1ccccc1OCCOc1ccccc1C=O	.	.	.	.	.	27
c1ccc2sc(-c3ccncc3)nc2c1	28	32	.	.	.	.
CC1(C(=O)NCc2ccccc2)CSCC(=O)N1Cc1cccc(C(F)(F)F)c1 (stereo not given)	.	.	.	.	.	.
CCc1nnc(NC(=O)c2cc(-c3ccco3)nc3ccccc23)s1	.	.	.	.	.	.
CC(Sc1cnccn1)C(=O)O (stereo not given)	32	.	.	.	.	.
CC(C)OC(=O)n1c(=S)oc2ccccc21	.	.	.	.	.	.
COc1ccc(NC(=O)COC(=O)c2ccc(OCc3c(C)noc3C)cc2)cc1OC	.	.	.	.	.	.
CCCC(=O)Nc1nc2ccc(S(=O)(=O)N3CCCCC3)cc2s1	.	.	.	.	.	.
O=C(O)c1ccc2c(c1)C(=O)N(CCC1=CCCCC1)C2=O	.	.	.	.	.	.
COc1ccc(C(=O)O/N=C2\CCS(=O)(=O)c3sccc32)cc1	35.9	.	.	.	.	.
Cc1c(C(=O)N2CCC(C)(C(=O)NS(=O)(=O)C3CC3)C2)oc2ccccc12 (stereo not given)	.	.	.	16.6	.	.
SMILES	M5 antag	CHRM5 PAM	M4 ag	CHRM4 PAM	CHRM5 agonist	CHRM4 antagonist
COc1ccc(C2c3[nH]c4ccccc4c3C[C@H]3C(=O)N(C4CCN(Cc5ccccc5)CC4)CC(=O)N23)c(OC)c1 (stereo not given in full)	.	.	.	.	.	27
O=C(c1cccc(S(=O)(=O)N2CCOCC2)c1)N1CCC(Cc2ccccc2)CC1	.	.	.	.	.	.
O=C(CN1C(=O)c2ccccc2S1(=O)=O)NCc1ccccc1	.	.	.	.	.	.
C=CC[C@H](CC(=O)N(CCO)Cc1ccccc1)C(=O)N[C@H](COC(=O)[C@@H](CC=C)CC(=O)OC(C)(C)C)Cc1c[nH]c2ccccc12	.	.	.	.	.	27
Nc1ccc(C(=O)O)c(O)c1	.	.	.	.	.	43!
O=C(NCc1ccco1)c1ccc2c(c1)C(=O)N(C1CCCCC1)C2=O	.	.	.	32	.	.
O=C(NCCCN1CCOCC1)c1ccccc1N1C(=O)[C@@H]2Cc3c([nH]c4ccccc34)C(c3ccccc3)N2C1=O (stereo not given in full)	.	.	.	.	.	.
CC1(C(=O)NCc2cccs2)Cc2c(-c3cccc(C(F)(F)F)c3)ccnc2O1 (stereo not given)	.	.	.	.	.	.
CCn1c2ccccc2c2nnc(SCCN3CCOCC3)nc21	.	.	.	.	.	.
c1ccc2c(c1)Cn1nnnc1-2	.	18	.	.	.	.
COc1ccc(C)cc1S(=O)(=O)N1CCN(C(=O)c2ncoc2-c2cccc(C)c2)CC1	28	.	.	.	.	.
COC(=O)C1CCN(C2CN(Cc3ccccc3)S(=O)(=O)C2)CC1 (stereo not given)	.	.	.	.	.	.
CCOC(=O)N1CCC(N2CCN(c3cc(C)ccc3C)CC2)CC1	55	.	.	.	.	.
COc1ccc(NC(=O)c2cc(C3CCCCN3S(=O)(=O)c3ccc(F)cc3F)on2)c(C)c1 (stereo not given)	.	.	.	.	.	.
FC(F)c1nnc2ccc(Cl)nn12	.	.	.	.	.	.
CCNC(=O)C1(C)CCCN(Cc2noc(-c3c(C)noc3C)n2)C1 (stereo not given)	.	.	.	.	.	.
COC(=O)C1=COC(OC2OC(CO)C(O)C(O)C2O)C2C(C)CC(=O)C12 (stereo not given)	.	.	.	.	.	.
COc1ccc(-n2nnnc2C(c2ccccc2)N2CCN(C/C=C/c3ccccc3)CC2)cc1 (stereo not given)	72	.	.	.	.	32
CN(C)c1ccc(CC(=O)N2CCCC(c3cc(C(=O)Nc4ccc5c(c4)OCO5)no3)C2)cc1 (stereo not given)	.	.	.	.	.	.
Nc1nc(Cl)cc(N2CCC(c3cc(-c4ccc(Cl)cc4)n[nH]3)CC2)n1	39.2	.	.	.	.	35.6
Cc1occc1C(=O)Nc1sc2c(c1C(N)=O)CCC(C(C)(C)C)C2 (stereo not given)	.	.	.	29	.	.
CC(=O)NC(=Cc1ccccc1)C(=O)N1CCCC1C(=O)O (stereo not given)	.	.	.	.	.	.
Cc1cccc(OCCN2C(=O)C(=O)c3cc(C)ccc32)c1	.	.	.	.	.	.
O=C(c1ccc(Br)s1)N1CCc2ccccc2C1	.	19.1	.	.	.	.

High-throughput results deposited in PubChem by The Scripps Research Institute Molecular Screening Center.
